Data: ChEMBL document CHEMBL1137743, “Synthesis, antimicrobial evaluation and QSAR study of some 3-hydroxypyridine-4-one and 3-hydroxypyran-4-one derivatives” (2009)
Values after ≈ are worked out from the molar mass of the structure shown.

Assays:
[1] = test system: Escherichia coli; experiment: Antibacterial activity against Escherichia coli PTCC 1338 after 24 hrs by microplate alamar blue assay; format: functional; details: PTCC 1338, 24 h
Procedure, shortened: (§1)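 Bacteria from Persian type culture collection grown in Mueller–Hinton broth. Inoculum suspensions adjusted to 0.5 McFarland, final inoculum 1.5 ×10⁴. Compounds dissolved in DMSO, serially diluted twofold across the 8–512 range in 96-well plates, Alamar Blue added, sealed plates incubated 24 h at 37 °C. MIC is the lowest concentration preventing the blue-to-pink colour change. Ciprofloxacin was the reference drug.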

[2] = test system: Salmonella enterica subsp. enterica; experiment: Antibacterial activity against Salmonella enteritidis PTCC 1091 after 24 hrs by microplate alamar blue assay; format: functional, Salmonella enterica subsp. enterica serovar Enteritidis; details: PTCC 1091, 24 h; procedure, shortened: as §1
[3] = test system: Pseudomonas aeruginosa; experiment: Antibacterial activity against Pseudomonas aeruginosa PTCC 1074 after 24 hrs by microplate alamar blue assay; format: functional; details: for MIC: Pseudomonas aeruginosa, PTCC 1074, 24 h; procedure, shortened: as §1
[4] = test system: Staphylococcus aureus; experiment: Antibacterial activity against Staphylococcus aureus PTCC 1337 after 24 hrs by microplate alamar blue assay; format: functional; details: for MIC: Staphylococcus aureus, PTCC 1337, 24 h; procedure, shortened: as §1
[5] = test system: Listeria monocytogenes; experiment: Antibacterial activity against Listeria monocytogenes PTCC 1165 after 24 hrs by microplate alamar blue assay; format: functional; details: PTCC 1165, 24 h; procedure, shortened: as §1
[6] = test system: Bacillus subtilis; experiment: Antibacterial activity against Bacillus subtilis PTCC 1023 after 24 hrs by microplate alamar blue assay; format: functional; details: PTCC 1023, 24 h; procedure, shortened: as §1
[7] = test system: Candida albicans; experiment: Antifungal activity against Candida albicans PTCC 5027 after 48 hrs by microplate alamar blue assay; format: functional; details: for MIC: Candida albicans, PTCC 5027, 48 h
Procedure, shortened: (§2)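 Fungi from Persian type culture collection, tested in RPMI 1640 buffered with MOPS at pH 7.0. Final inoculum 1.5 ×10⁵. Compounds in DMSO, twofold serial dilutions over 8–512 in 96-well plates with Alamar Blue, incubated 48 h at 25 °C. MIC is the lowest concentration blocking the blue-to-pink shift. Ketoconazole was the reference agent.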

[8] = test system: Aspergillus niger; experiment: Antifungal activity against Aspergillus niger 5021 after 48 hrs by microplate alamar blue assay; format: functional; details: Aspergillus niger, 5021, 48 h; procedure, shortened: as §2
[9] = test system: Aspergillus flavus; experiment: Antifungal activity against Aspergillus flavus PTCC 5003 after 48 hrs by microplate alamar blue assay; format: functional; details: PTCC 5003, 48 h; procedure, shortened: as §2

SMILES	MIC [1] [µg/mL]	MIC [2] [µg/mL]	-logMIC [3]	MIC [3] [µg/mL]	-logMIC [4]	MIC [4] [µg/mL]	MIC [5] [µg/mL]	MIC [6] [µg/mL]	-logMIC [7]	MIC [7] [µg/mL]	MIC [8] [µg/mL]	MIC [9] [µg/mL]
CCc1[nH]cc(CN(CC)CC)c(=O)c1O	512 (≈ 2280 µM)	512 (≈ 2280 µM)	3.59	256 (≈ 1140 µM)	3.29	> 512	512 (≈ 2280 µM)	512 (≈ 2280 µM)	3.29	512 (≈ 2280 µM)	512 (≈ 2280 µM)	512 (≈ 2280 µM)
Cc1cc(=O)c(OCc2ccccc2)c(C(=O)O)o1			3.89		3.59				3.89			
Cn1cc(OCc2ccccc2)c(=O)cc1C(=O)Nc1ccccc1			3.59		3.89				3.89			
O=C(Nc1ccccc1)c1cc(=O)c(OCc2ccccc2)co1			3.59		3.89				3.89			
Cc1cc(=O)c(OCc2ccccc2)c(C=O)o1			3.89		4.19				3.89			
Cc1cc(=O)oc2cc(NC(=O)c3cc(=O)c(O)cn3C)ccc12			3.59		4.49				3.89			
CC(=O)N1CCN(c2ccc(OCC3COC(Cn4ccnc4)(c4ccc(Cl)cc4Cl)O3)cc2)CC1 (stereo not drawn) [KETOCONAZOLE]										2 (≈ 3.76 µM)	4 (≈ 7.53 µM)	8 (≈ 15.1 µM)
CCc1[nH]cc(CN(C)C)c(=O)c1O	512 (≈ 2610 µM)	256 (≈ 1300 µM)	3.59	256 (≈ 1300 µM)	3.29	512 (≈ 2610 µM)	512 (≈ 2610 µM)	> 512	3.29	512 (≈ 2610 µM)	512 (≈ 2610 µM)	512 (≈ 2610 µM)
CCN(CC)Cc1c[nH]c(C)c(O)c1=O	512 (≈ 2430 µM)	128 (≈ 609 µM)	3.29	256 (≈ 1220 µM)	4.19	512 (≈ 2430 µM)	> 512	> 512	3.89	512 (≈ 2430 µM)	512 (≈ 2430 µM)	512 (≈ 2430 µM)
Cc1cc(=O)c(O)c(CO)o1			3.89		3.59				3.89			
Cc1cc(=O)c(OCc2ccccc2)c(CO)o1			3.59		3.59				3.89			
Cc1c(O)c(=O)ccn1-c1ccccc1	128 (≈ 636 µM)	128 (≈ 636 µM)	3.29	512 (≈ 2540 µM)	3.89	128 (≈ 636 µM)	512 (≈ 2540 µM)	256 (≈ 1270 µM)	3.29	> 512	> 512	> 512
Cc1cc(=O)c(O)c(C(=O)Nc2cccc3ccccc23)o1			3.89		3.59				3.89			
Cc1cc(=O)oc2cc(NC(=O)c3cc(=O)c(OCc4ccccc4)cn3C)ccc12			3.89		3.59				3.89			
Cn1cc(O)c(=O)cc1C(=O)Nc1ccccc1			3.89		4.8				3.89			
CCCCn1ccc(=O)c(O)c1C	512 (≈ 2830 µM)	256 (≈ 1410 µM)	3.29	512 (≈ 2830 µM)	3.89	256 (≈ 1410 µM)	> 512	512 (≈ 2830 µM)	3.59	256 (≈ 1410 µM)	256 (≈ 1410 µM)	256 (≈ 1410 µM)
